Series [1] in a line: Inhibition of Mycobacterium tuberculosis salicylate synthase expressed in Escherichia coli BL21 cells using chorismic acid as substrate by fluorimetric assay. The essentials:
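Purified recombinant enzyme, 1–2 μM, in 50 mM Hepes pH 7.5, 5 mM MgCl₂ at 37 °C, with 50 μM chorismic acid. Fluorescence read at Ex 305 nm / Em 420 nm. Run only for compounds with residual activity below 30 % at 100 μM. Activity measured across 0.1–200 μM inhibitor and IC50 fitted as A[I] = A[0]·(1 − [I]/([I]+IC50)).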

Series [2] relates to Mycobacteroides abscessus. Kind of series: Inhibition of Mycobacterium abscessus ATCC 19977 salicylate synthase expressed in Escherichia coli BL21 (DE3) cells using chorismic acid as substrate assessed as residual activity at 100 uM by fluorimetric assay relative to control. The essentials: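 Enzyme purified by IMAC and gel filtration, used at 1–2 μM in 50 mM Hepes pH 7.5 with 5 mM MgCl₂ at 37 °C. Reaction started with 50 μM chorismic acid; fluorescence read at Ex 305 / Em 420 nm. Compound tested at a fixed 100 μM; percent residual activity recorded.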

Series [3] relates to Mycobacterium tuberculosis. Kind of series: Inhibition of Mycobacterium tuberculosis salicylate synthase expressed in Escherichia coli BL21 cells using chorismic acid as substrate assessed as residual activity at 100 uM by fluorimetric assay relative to control. The essentials:
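Recombinant His-purified enzyme (IMAC plus gel filtration), 1–2 μM, in 50 mM Hepes pH 7.5, 5 mM MgCl₂ at 37 °C. Reaction started with chorismic acid at a subsaturating 50 μM. Compound tested at a fixed 100 μM. Fluorescence monitored at Ex 305 nm / Em 420 nm, and activity expressed as % residual activity.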

Series [4] in a line: Inhibition of Mycobacterium abscessus ATCC 19977 salicylate synthase expressed in Escherichia coli BL21 (DE3) cells using chorismic acid as substrate by fluorimetric assay. Further details: species or system Mycobacteroides abscessus. In a few lines: (§1)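 Purified enzyme (IMAC plus gel filtration) at 1–2 μM in 50 mM Hepes pH 7.5, 5 mM MgCl₂, 37 °C, with 50 μM chorismic acid; fluorimetric read-out at Ex 305 / Em 420 nm. IC50 measured over 0.1–200 μM inhibitor for compounds leaving under 30 % residual activity at 100 μM, fitted as A[I] = A[0]·(1 − [I]/([I]+IC50)).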

Series [5] can be described thus: Inhibition of Mycobacterium abscessus ATCC 19977 salicylate synthase expressed in Escherichia coli BL21 (DE3) cells by fluorimetric assay. Set-up: species or system Mycobacteroides abscessus. In a few lines: as §1
Series [6] in a line: Inhibition of Mycobacterium abscessus ATCC 19977 salicylate synthase expressed in Escherichia coli BL21 (DE3) cells using chorismic acid as substrate in presence of Triton X-100 by fluorimetric assay. Set-up: species or system Mycobacteroides abscessus. In a few lines: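 IC50 determined in the standard fluorimetric chorismate assay (1–2 μM enzyme, 50 mM Hepes pH 7.5, 5 mM MgCl₂, 37 °C, 50 μM chorismic acid) with 0.01 % (v/v) Triton X-100 added as detergent.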

Series [7] is described as follows: Inhibition of Mycobacterium abscessus ATCC 19977 salicylate synthase expressed in Escherichia coli BL21 (DE3) cells using chorismic acid as substrate in presence of BSA by fluorimetric assay. Further details: species or system Mycobacteroides abscessus. The essentials:
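IC50 determined in the standard fluorimetric chorismate assay (1–2 μM enzyme, 50 mM Hepes pH 7.5, 5 mM MgCl₂, 37 °C, 50 μM chorismic acid, Ex 305 / Em 420 nm) with 0.1 mg/mL BSA added.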

Series [8] can be described thus: Inhibition of Mycobacterium abscessus ATCC 19977 salicylate synthase expressed in Escherichia coli BL21 (DE3) cells using chorismic acid as substrate in presence of DTT by fluorimetric assay. Further details: species or system Mycobacteroides abscessus. The essentials:
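IC50 determined in the standard fluorimetric chorismate assay (1–2 μM enzyme, 50 mM Hepes pH 7.5, 5 mM MgCl₂, 37 °C, 50 μM chorismic acid) with 100 μM DTT added to rule out cysteine reactivity.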

The nature of series [9]: Cytotoxicity against human fibroblast assessed as viable cells at 10 uM incubated for 96 hrs by MTS assay relative to control. Type of series: toxicity, cell-based. Particulars: human fibroblasts, read-out: Activity. The essentials: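 Juvenile human foreskin fibroblasts grown in DMEM with 10 % FBS, 1 % L-glutamine and penicillin/streptomycin; 1 × 10⁴ cells/well, treated after 24 h at 0.5, 1, 5 and 10 μM. After 96 h, viability read by MTS at 490 nm and expressed as percent of untreated cells; three independent experiments.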
For orientation: Formazan colour is commonly taken as a measure of viable cells.

As usually defined, the IC50 is the concentration at which inhibition is half-maximal.

As to `N#Cc1cccc(-c2ccc(C(=O)O)o2)c1`, the IC50 in series [1] is 6.3 µM; in series [4], 12.1 µM. The values for the Activity in series [2] and in [3] were 3.2% and 3.1%, respectively.
With `COC(=O)c1ccc(-c2cccc(S(N)(=O)=O)c2)o1`, the Activity in series [2] turned out to be 55.3%.
For `O=C(O)c1ccc(-c2cccc(C(F)(F)F)c2)o1`, the Activity in [2] came to 35%; in series [3] it was 42%.
On to `O=C(O)c1ccc(-c2ccc(C(F)(F)F)cc2C(F)(F)F)o1`, for which the 50% inhibitory concentration (IC50) in series [5] was approximately 5 µM.
As for `O=C(O)c1ccc(-c2cccc(Cl)c2)o1`, the Activity in series [2] stood at 88.3%; in series [3], 102%.
`O=C(O)c1ccc(-c2cccc(O)c2)o1`: the Activity in series [2] came to 65%; in series [3], 70.4%.
For the compound `NS(=O)(=O)c1cccc(-c2cccc(C(=O)O)c2)c1`, the Activity in series [2] turned out to be 89.4%.
For `Cc1cccc(-c2ccc(C(=O)O)o2)c1`, the results for the Activity in series [2] and in series [3] were 54.7% and 104%, respectively.
As to `CS(=O)(=O)c1cccc(-c2ccc(C(=O)O)o2)c1`, the values for the IC50 in [1] and in series [4] were 34.9 µM and 3.6 µM, respectively. For the same compound, the figures for the Activity in series [2] and in series [3] were 5.4% and 25.8%, respectively.
In turn, `O=C(O)c1cccc(-c2ccc(C(=O)O)o2)c1` came in with an IC50 in series [1] of 35.2 µM. The Activity was determined as 33.3% in series [2] and 27.2% in [3].
On to `NS(=O)(=O)c1ccccc1-c1ccc(C(=O)O)o1`, for which the Activity in series [2] came to 97.1%.
On to `NS(=O)(=O)c1cccc(-c2ccc(C(=O)O)o2)c1`, for which the IC50 is 39.7 µM in series [1]; 2.8 µM in [6]; 2.8 µM in series [7]; 3.3 µM in series [8]; 2.6 µM in series [4]. For the same compound, the Activity in series [2] was found to be 0.6%; in series [3], 28.6%. Also, the viability at 96 h, 10 µM in series [9] worked out at 99.5%.
Take `CNC(=O)c1cccc(-c2ccc(C(=O)O)o2)c1`: the Activity in series [2] stood at 53.3%; in series [3], 84%.
In the same order, the values of `Nc1cccc(-c2ccc(C(=O)O)o2)c1` are 48.3% and 65.8%.
Consider `NC(=O)c1cccc(-c2ccc(C(=O)O)o2)c1`, for which the concentration for half-maximal inhibition (IC50) was 31.4 µM in series [1] and 42.9 µM in series [4]. For the same compound, the Activity was 25.8% in series [2] and 20.9% in series [3].
With `NS(=O)(=O)c1ccc(-c2ccc(C(=O)O)o2)cc1`, the Activity in series [2] turned out to be 16%. Moreover, the IC50 in [4] worked out at 19.3 µM.

The values above are taken from ChEMBL document CHEMBL5518184, “Structural basis for specific inhibition of salicylate synthase from Mycobacterium abscessus” (Eur J Med Chem, 2024).
